Source: ChEMBL document CHEMBL4229508, “Nitric oxide donor-based FFA1 agonists: Design, synthesis and biological evaluation as potential anti-diabetic and anti-thrombotic agents” (Bioorg Med Chem, 2018)

Tests used:
Mus musculus = assay: Antidiabetic activity in ICR mouse assessed as reduction in plasma glucose AUC (0 to 90 mins) at 20 mg/kg, po dosed 30 mins prior to glucose challenge by OGTT relative to control; format: functional; design: scale not given: the % may be the effect or the level left
Procedure, shortened: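 Male ICR mice, fasted 12 h, randomized into groups (n = 6). Compound was given orally at 20 mg/kg in 0.5% methylcellulose 30 min before an oral glucose load (3 g/kg). Blood glucose was read by test strips at −30, 0, 15, 30, 60 and 90 min. AUC0–90min was calculated; mean ± SD.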

Platelet [1] = assay: Antiplatelet activity in rabbit platelet rich plasma assessed as inhibition of ADP-induced platelet aggregation at 0.1 mM preincubated for 5 mins followed by ADP addition measured up to 5 mins in presence of NO scavenger carboxy-PTIO; format: functional; settings: Oryctolagus cuniculus
Procedure, shortened: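 Run as the rabbit PRP turbidimetric assay: compound at 0.1 mM, 5 min preincubation at 37 °C, ADP 10 µM, maximal light transmission recorded within 5 min. Carboxy-PTIO (20 µM) was also incubated with the drug-platelet suspension. Inhibition % is relative to vehicle. Mean ± SD of three independent experiments.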

Platelet [2] = assay: Antiplatelet activity in rabbit platelet rich plasma assessed as inhibition of ADP-induced platelet aggregation at 0.1 mM preincubated for 5 mins followed by ADP addition measured up to 5 mins; format: functional; settings: Oryctolagus cuniculus
Procedure, shortened: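 Rabbit blood was spun at 500 rpm for 10 min to give PRP, and then at 3000 rpm for 10 min to give PPP. PRP was preincubated in duplicate with compound (0.1 mM), vehicle or ticlopidine for 5 min at 37 °C. Aggregation was induced with ADP (10 µM), and light transmission at maximal aggregation was recorded within 5 min. Inhibition % = (A−B)/A×100 versus vehicle. Three independent experiments, mean ± SD.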

[3] = target: Free fatty acid receptor 1 (Homo sapiens, UniProt O14842); assay: Agonist activity at human FFA1 receptor expressed in CHO cells assessed as increase in intracellular calcium levels measured for 90 secs by Fluo 4-AM dye based FLIPR assay; format: functional, cell-based
Free fatty acid receptor 1, sequence (O14842 whole entry): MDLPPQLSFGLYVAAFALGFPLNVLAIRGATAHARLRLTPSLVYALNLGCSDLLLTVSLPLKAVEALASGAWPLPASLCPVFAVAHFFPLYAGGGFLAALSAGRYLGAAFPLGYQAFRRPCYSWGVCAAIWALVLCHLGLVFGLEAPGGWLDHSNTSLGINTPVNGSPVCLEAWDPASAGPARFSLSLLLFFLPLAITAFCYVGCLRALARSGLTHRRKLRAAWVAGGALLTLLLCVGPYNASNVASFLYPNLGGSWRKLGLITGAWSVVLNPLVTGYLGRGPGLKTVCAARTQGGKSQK
Procedure, shortened: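 CHO cells stably expressing human FFA1 were seeded at 15 K cells/well and grown 12 h at 37 °C, 5% CO2, then washed with HBSS. Ca2+ flux after compound addition was read on FLIPR for 90 s. Activity = [(A−B)/(C−B)]×100, with B = vehicle and C = 10 µM γ-linolenic acid.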

Compound `Cc1cc(OCCCO[N+](=O)[O-])cc(C)c1-c1cccc(COc2ccc(OCC(=O)O)c(F)c2)c1` has an Activity (Mus musculus) of 41.6%, an inhibition at 100 µM (Platelet [1]) of 1.05% and an inhibition at 100 µM (Platelet [2]) of 10.8%. It also gave an EC50 [3] of 61.5 nM.
For `COc1cc(C)c(-c2cccc(COc3ccc(OCC(=O)O)c(F)c3)c2)c(C)c1`, the EC50 [3] was 54.2 nM.
Compound `Cc1cc(OCCCS(C)(=O)=O)cc(C)c1-c1cccc(COc2ccc3c(c2)OC[C@H]3CC(=O)O)c1` has an Activity (Mus musculus) of 32.3%.
`Cc1cc(OCCCCO[N+](=O)[O-])cc(C)c1-c1cccc(COc2ccc(OCC(=O)O)c(F)c2)c1` showed an inhibition at 100 µM (Platelet [1]) of 1.15%, an inhibition at 100 µM (Platelet [2]) of 11.1% and an EC50 [3] of 93.7 nM.
With `Cc1cc(OCCO[N+](=O)[O-])cc(C)c1-c1cccc(COc2ccc(OCC(=O)O)c(F)c2)c1` the inhibition at 100 µM (Platelet [1]) was 1.34%, the inhibition at 100 µM (Platelet [2]) was 8.28% and the EC50 [3] was 76.4 nM.
